Experimental data from ChEMBL document CHEMBL4004865, “Synthesis, SAR and molecular docking study of novel non-β-lactam inhibitors of TEM type β-lactamase” (Bioorg Med Chem Lett, 2017).

Key:
[1] = system: Escherichia coli; assay: Inhibition of Escherichia coli beta-lactamase TEM-171 using CENTA as substrate at 100 uM by UV spectrophotometric method relative to control
How it was run: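 Substrate and each inhibitor were tested at one fixed concentration. The initial rate V0 of substrate hydrolysis was recorded. The relative activity decrease (%) was calculated from V0 with inhibitor versus V0 of the enzyme-only control.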

[2] = system: Escherichia coli; assay: Inhibition of Escherichia coli beta-lactamase TEM-171 assessed as initial hydrolysis rate of substrate CENTA at 100 uM by UV spectrophotometric method (reference value: 0.74 +/- 0.11 uM/s)
How it was run: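 TEM-171 β-lactamase at 10 nM. Substrate and each inhibitor were tested at one fixed concentration. The initial rate V0 of substrate hydrolysis was recorded. The relative activity decrease (%) was calculated from V0 with inhibitor versus V0 of the enzyme-only control.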

Row | Structure (SMILES) | inhibition [1] [%] | V0 [2] [µM/s]
1 | O=C(O)c1ccc(NC(=S)Nc2ccc(Oc3ccc(Cl)cc3Cl)cc2)cc1 | 50 | 0.37
2 | O=C(O)CCC(=O)Nc1ccc(Oc2ccc(Cl)cc2Cl)cc1 | 38 | 0.46
3 | O=C(O)C(=O)Nc1ccc(Oc2ccc(Cl)cc2Cl)cc1 | 31 | 0.51
4 | O=C(O)CCC(=O)Nc1ccc(Oc2ccccc2)cc1 | 1.4 | 0.73
5 | O=C(O)CCCC(=O)Nc1ccc(Oc2ccccc2)cc1 | 1.4 | 0.73
6 | O=C(O)CCCC(=O)Nc1ccc(Oc2ccc(Cl)cc2)cc1 | 1.4 | 0.73
7 | O=C(O)CCCC(=O)Nc1ccc(Oc2ccc(Br)cc2)cc1 |  | 0.53
8 | O=C(O)CCC(=O)Nc1ccc(Oc2ccc(Cl)cc2)cc1 | 5.4 | 0.7

Second part, the molecule after the results:

Row | inhibition [1] [%] | V0 [2] [µM/s] | Structure (SMILES)
9 | 28.4 | 0.53 | O=C(O)c1ccc(NC(=S)Nc2ccc(Oc3ccc(Cl)cc3)cc2)cc1
10 | 31 | 0.51 | O=C(O)CCCC(=O)Nc1ccc(Oc2ccc(Cl)cc2Cl)cc1
11 | 28 | 0.53 | O=C(O)CCC(=O)Nc1ccc(Oc2ccc(Br)cc2)cc1
12 | 20.3 | 0.59 | O=C(O)c1ccc(NC(=S)Nc2ccc(Oc3ccccc3)cc2)cc1
